Values joined by “and” are separate entries in the source; they are usually repeats but may differ in a detail not shown here. Equal values may be shown once.
System: HEK-293T
Test: Multiplex assay against HEK293T
Format: toxicity, cell-based
Details: human
Procedure, shortened: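 On a CQ1 microscope at 37°C and 5% CO2, live cells were imaged after compound addition. They had been stained at seeding with Hoechst33342, BioTracker Green Microtubule Cytoskeleton Dye, MitoTracker Red and Annexin V Alexa Fluor 680. CellPathfinder machine-learning gating assigned cells to Hoechst high-intensity objects or normal cells, normal cells to healthy, pyknosed or fragmented nuclei, and pyknosed cells to mitotic or apoptotic. Tubulin, mitochondrial-mass and membrane-permeability phenotypes are per cents of healthy-nucleus cells.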

[1] = 12 h, 1 µM, compound concentration 1 uM
[2] = 12 h, 10 µM, compound concentration 10 uM
[3] = 24 h, 1 µM, compound concentration 1 uM
[4] = 24 h, 10 µM, compound concentration 10 uM
[5] = 48 h, 1 µM, compound concentration 1 uM
[6] = 48 h, 10 µM, compound concentration 10 uM

## O=C(NCc1cccc(O)c1)Nc1nc(-c2ccncc2)cs1
[1]
  Population Apoptotic (%): 7.14% and 10.34%
  Population Fragmented Nuclei (%): 2.92% and 3.91%
  Population Healthy Nuclei (%): 52.8% and 28.12%
  Population Hoechst High Intensity Objects (%): 0.24% and 0%
  Population Membrane Permeable-Phenotype (%): 0.92% and 0%
  Population Mitochondria Different-Phenotype (%): 22.12% and 19.44%
  Population Mitotic Cells (%): 92.86% and 89.66%
  Population Normal (%): 99.76% and 100%
  Population Pyknosed Nuclei (%): 44.28% and 67.97%
[2]
  Population Apoptotic (%): 7.43% and 12.61%
  Population Fragmented Nuclei (%): 2.74% and 5.1%
  Population Healthy Nuclei (%): 52.13% and 34.18%
  Population Hoechst High Intensity Objects (%): 0%
  Population Membrane Permeable-Phenotype (%): 4.09% and 0%
  Population Mitochondria Different-Phenotype (%): 19.88% and 13.43%
  Population Mitotic Cells (%): 92.57% and 87.39%
  Population Normal (%): 100%
  Population Pyknosed Nuclei (%): 45.12% and 60.71%
  Total Cell Count: 328 and 196
[3]
  Population Apoptotic (%): 13.54% and 22%
  Population Fragmented Nuclei (%): 2.1% and 4.17%
  Population Healthy Nuclei (%): 77.73% and 54.17%
  Population Hoechst High Intensity Objects (%): 0%
  Population Membrane Permeable-Phenotype (%): 0.54% and 0%
  Population Mitochondria Different-Phenotype (%): 3.78% and 6.15%
  Population Mitotic Cells (%): 86.46% and 78%
  Population Normal (%): 100%
  Population Pyknosed Nuclei (%): 20.17% and 41.67%
  Population Tubulin-Different-Phenotype (%): 3.51% and 9.23%
[4]
  Population Apoptotic (%): 12.64% and 13.27%
  Population Fragmented Nuclei (%): 3.74%
  Population Healthy Nuclei (%): 72.99% and 50.47%
  Population Hoechst High Intensity Objects (%): 0% and 0.93%
  Population Membrane Permeable-Phenotype (%): 1.1% and 0%
  Population Mitochondria Different-Phenotype (%): 5.86% and 10.19%
  Population Mitotic Cells (%): 87.36% and 86.73%
  Population Normal (%): 100% and 99.07%
  Population Pyknosed Nuclei (%): 23.26% and 45.79%
  Population Tubulin-Different-Phenotype (%): 5.86% and 3.7%
  Total Cell Count: 374 and 216
[5]
  Population Apoptotic (%): 17.39% and 25%
  Population Fragmented Nuclei (%): 2.27% and 10.14%
  Population Healthy Nuclei (%): 86.57% and 68.24%
  Population Hoechst High Intensity Objects (%): 0.16% and 0.67%
  Population Membrane Permeable-Phenotype (%): 5.42% and 4.95%
  Population Mitochondria Different-Phenotype (%): 14.95% and 15.84%
  Population Mitotic Cells (%): 82.61% and 75%
  Population Normal (%): 99.84% and 99.33%
  Population Pyknosed Nuclei (%): 11.17% and 21.62%
[6]
  Population Apoptotic (%): 22.81% and 34.48%
  Population Fragmented Nuclei (%): 4.16% and 5.49%
  Population Healthy Nuclei (%): 85.07% and 70.04%
  Population Hoechst High Intensity Objects (%): 0.19% and 0%
  Population Membrane Permeable-Phenotype (%): 4% and 0.6%
  Population Mitochondria Different-Phenotype (%): 19.78% and 24.1%
  Population Mitotic Cells (%): 77.19% and 65.52%
  Population Normal (%): 99.81% and 100%
  Population Pyknosed Nuclei (%): 10.78% and 24.47%
  Population Tubulin-Different-Phenotype (%): 0.89% and 5.42%
  Total Cell Count: 530 and 237

## COc1cc(Nc2ncc3c(n2)-c2ccc(Cl)cc2C(c2c(F)cccc2OC)=NC3)ccc1C(=O)O [ALISERTIB]
[1]
  Population Apoptotic (%): 38% and 61%
  Population Fragmented Nuclei (%): 3% and 7%
  Population Healthy Nuclei (%): 88% and 85%
  Population Hoechst High Intensity Objects (%): 5% and 7%
  Population Membrane Permeable-Phenotype (%): 0%
  Population Mitochondria Different-Phenotype (%): 44% and 69%
  Population Mitotic Cells (%): 61% and 38%
  Population Normal (%): 94% and 93%
  Population Pyknosed Nuclei (%): 7%
  Population Tubulin-Different-Phenotype (%): 46% and 49%
[2]
  Population Apoptotic (%): 61% and 88%
  Population Fragmented Nuclei (%): 8% and 9%
  Population Healthy Nuclei (%): 74% and 72%
  Population Hoechst High Intensity Objects (%): 9% and 15%
  Population Membrane Permeable-Phenotype (%): 0%
  Population Mitochondria Different-Phenotype (%): 80% and 82%
  Population Normal (%): 90% and 84%
  Population Pyknosed Nuclei (%): 16% and 17%
  Population Tubulin-Different-Phenotype (%): 68% and 54%
[3]
  Population Apoptotic (%): 50% and 47%
  Population Fragmented Nuclei (%): 10% and 9%
  Population Healthy Nuclei (%): 82% and 81%
  Population Hoechst High Intensity Objects (%): 3% and 9%
  Population Membrane Permeable-Phenotype (%): 0%
  Population Mitochondria Different-Phenotype (%): 25% and 47%
  Population Mitotic Cells (%): 50% and 52%
  Population Normal (%): 96% and 90%
  Population Pyknosed Nuclei (%): 7% and 9%
  Population Tubulin-Different-Phenotype (%): 31% and 30%
[4]
  Population Apoptotic (%): 54% and 56%
  Population Fragmented Nuclei (%): 8% and 12%
  Population Healthy Nuclei (%): 74% and 55%
  Population Membrane Permeable-Phenotype (%): 0% and 1%
  Population Mitochondria Different-Phenotype (%): 75% and 86%
  Population Mitotic Cells (%): 45% and 43%
  Population Normal (%): 93% and 65%
  Population Pyknosed Nuclei (%): 16% and 31%
  Population Tubulin-Different-Phenotype (%): 64% and 50%
[5]
  Population Apoptotic (%): 31% and 57%
  Population Fragmented Nuclei (%): 14% and 16%
  Population Healthy Nuclei (%): 79% and 77%
  Population Membrane Permeable-Phenotype (%): 0%
  Population Mitochondria Different-Phenotype (%): 14% and 27%
  Population Mitotic Cells (%): 68% and 42%
  Population Normal (%): 96% and 84%
  Population Pyknosed Nuclei (%): 5%
  Population Tubulin-Different-Phenotype (%): 17% and 24%
[6]
  Population Apoptotic (%): 48% and 82%
  Population Fragmented Nuclei (%): 13% and 19%
  Population Healthy Nuclei (%): 78% and 61%
  Population Membrane Permeable-Phenotype (%): 0% and 4%
  Population Mitochondria Different-Phenotype (%): 57% and 73%
  Population Normal (%): 94% and 67%
  Population Pyknosed Nuclei (%): 7% and 19%
  Population Tubulin-Different-Phenotype (%): 42% and 38%

## CCOc1c2c(c(OCC)c3ncccc13)CN(c1ccc(CS(=O)(=O)NC(=O)Cc3ccccc3OC)cc1C)C2=O
[1]
  Population Apoptotic (%): 33% and 35%
  Population Fragmented Nuclei (%): 3% and 5%
  Population Healthy Nuclei (%): 81% and 82%
  Population Hoechst High Intensity Objects (%): 6% and 5%
  Population Membrane Permeable-Phenotype (%): 0%
  Population Mitochondria Different-Phenotype (%): 43% and 54%
  Population Mitotic Cells (%): 66% and 64%
  Population Normal (%): 93% and 94%
  Population Pyknosed Nuclei (%): 14% and 12%
  Population Tubulin-Different-Phenotype (%): 31% and 16%
  Total Cell Count: 356 and 355
[2]
  Population Apoptotic (%): 45% and 53%
  Population Fragmented Nuclei (%): 9% and 7%
  Population Healthy Nuclei (%): 78% and 76%
  Population Hoechst High Intensity Objects (%): 4% and 9%
  Population Membrane Permeable-Phenotype (%): 0%
  Population Mitochondria Different-Phenotype (%): 49% and 72%
  Population Mitotic Cells (%): 54% and 46%
  Population Normal (%): 95% and 90%
  Population Pyknosed Nuclei (%): 12% and 16%
  Population Tubulin-Different-Phenotype (%): 34% and 29%
  Total Cell Count: 367 and 362
[3]
  Population Apoptotic (%): 35% and 27%
  Population Fragmented Nuclei (%): 11% and 5%
  Population Healthy Nuclei (%): 73% and 85%
  Population Hoechst High Intensity Objects (%): 5% and 3%
  Population Membrane Permeable-Phenotype (%): 0%
  Population Mitochondria Different-Phenotype (%): 28% and 27%
  Population Mitotic Cells (%): 64% and 72%
  Population Normal (%): 94% and 96%
  Population Pyknosed Nuclei (%): 14% and 8%
  Population Tubulin-Different-Phenotype (%): 20% and 10%
  Total Cell Count: 462 and 473
[4]
  Population Apoptotic (%): 18% and 32%
  Population Fragmented Nuclei (%): 10% and 8%
  Population Healthy Nuclei (%): 75% and 82%
  Population Hoechst High Intensity Objects (%): 4% and 8%
  Population Membrane Permeable-Phenotype (%): 0% and 1%
  Population Mitochondria Different-Phenotype (%): 36% and 49%
  Population Mitotic Cells (%): 81% and 67%
  Population Normal (%): 95% and 91%
  Population Pyknosed Nuclei (%): 14% and 9%
  Population Tubulin-Different-Phenotype (%): 28% and 17%
  Total Cell Count: 446 and 481
[5]
  Population Apoptotic (%): 29% and 33%
  Population Fragmented Nuclei (%): 13% and 11%
  Population Healthy Nuclei (%): 79% and 83%
  Population Hoechst High Intensity Objects (%): 3% and 1%
  Population Membrane Permeable-Phenotype (%): 0%
  Population Mitochondria Different-Phenotype (%): 20% and 14%
  Population Mitotic Cells (%): 70% and 66%
  Population Normal (%): 96% and 98%
  Population Pyknosed Nuclei (%): 6% and 5%
  Population Tubulin-Different-Phenotype (%): 13% and 7%
  Total Cell Count: 822 and 770
[6]
  Population Apoptotic (%): 41% and 33%
  Population Fragmented Nuclei (%): 13% and 12%
  Population Healthy Nuclei (%): 78% and 81%
  Population Hoechst High Intensity Objects (%): 4% and 3%
  Population Membrane Permeable-Phenotype (%): 1% and 0%
  Population Mitochondria Different-Phenotype (%): 32% and 22%
  Population Mitotic Cells (%): 58% and 66%
  Population Normal (%): 95% and 96%
  Population Pyknosed Nuclei (%): 8% and 6%
  Population Tubulin-Different-Phenotype (%): 16% and 11%
  Total Cell Count: 631 and 724
